Assay results gathered from unrelated publications.
Protocols differ between the studies behind these lines.
CYP3A4: Cytochrome P450 3A4 (CYP3A4, Homo sapiens, UniProt P08684)
ADORA2B: Adenosine receptor A2b (ADORA2B, Homo sapiens, UniProt P29275)
F12: Coagulation factor XII (F12, Homo sapiens, UniProt P00748)

COc1cc(O)c2c(c1)C(=O)c1cc(C)cc(O)c1C2=O  IC50 (CYP3A4; enzyme activity, inhibitor; human, liver microsomes; pH 7.4, testosterone probe): 13.5 µM
Oc1ccc2c(c1)CC[C@H](c1ccccc1)[C@@H]2c1ccc(OCCN2CCCC2)cc1  IC50 (Progesterone receptor (PGR, Homo sapiens, UniProt P06401); ligand displacement, radioligand): 0.069 µM
CC(C)=CCNc1ncnc2c1ncn2[C@@H]1O[C@H](CO)[C@@H](O)[C@H]1O  EC50 (ADORA2B; G protein activation, agonist): 84 µM
CO[C@]1(C(=O)N[C@@H](C)c2ccc(-n3cc(F)cn3)nc2)CC[C@H](c2nc(C)cc(Nc3cc(C)[nH]n3)n2)CC1  Ki (CYP3A4; enzyme activity, inhibitor; human, liver microsomes): 24 µM
O=c1cc(-c2ccc(O)cc2)oc2c([C@@H]3OC[C@H](O)[C@H](O)[C@H]3O)c(O)c([C@@H]3O[C@H](CO)[C@@H](O)[C@H](O)[C@H]3O)c(O)c12  IC50 (Calcium/calmodulin-dependent protein kinase type II subunit gamma (CAMK2G, Homo sapiens, UniProt Q13555); enzyme activity, inhibitor): 189 µM
O=c1oc(-c2ccco2)nc2ccccc12  IC50 (F12; enzyme activity, inhibitor, absorbance; pH 7.4): > 50 µM
CN(C)c1ncnc2c1ncn2[C@@H]1O[C@H](CO)[C@@H](O)[C@H]1O  EC50 (ADORA2B; G protein activation, agonist): 22 µM
O=c1oc(-c2cccnc2)nc2ccccc12  IC50 (F12; enzyme activity, inhibitor, absorbance; pH 7.4): > 50 µM
COc1ccc(-c2cc(OCC(=O)N(C)Cc3cccnc3C)nc(-n3nc(C)cc3C)n2)cc1  IC50 (Leucyl-cystinyl aminopeptidase (LNPEP, Homo sapiens, UniProt Q9UIQ6); enzyme activity, inhibitor, fluorescence): 0.157 µM
